Measurements published in ChEMBL document CHEMBL3864121, “Development of ebsulfur analogues as potent antibacterials against methicillin-resistant Staphylococcus aureus” (Bioorg Med Chem, 2016).
Values after ≈ are worked out from the molar mass of the structure shown. Active and inactive are the calls of the source. The rule behind the calls is not given here.

What was measured:
Type in all cases: functional
Staphylococcus aureus [1] = assay: Antibacterial activity against methicillin-sensitive Staphylococcus aureus ATCC 6538 measured after overnight incubation by broth double-dilution method
Outline: (§1)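 MIC by broth double-dilution in liquid Mueller-Hinton medium. Values are reported in µg/mL.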

Staphylococcus aureus [2] = assay: Antibacterial activity against methicillin-sensitive Staphylococcus aureus ATCC 25923 measured after overnight incubation by broth double-dilution method; outline: as §1
Staphylococcus aureus [3] = assay: Antibacterial activity against methicillin-sensitive Staphylococcus aureus ATCC 29213 measured after overnight incubation by broth double-dilution method; outline: as §1
Staphylococcus aureus [4] = assay: Antibacterial activity against methicillin-resistant Staphylococcus aureus ATCC 33591 measured after overnight incubation by broth double-dilution method; outline: as §1
Staphylococcus aureus [5] = assay: Antibacterial activity against methicillin-resistant Staphylococcus aureus 1 measured after overnight incubation by broth double-dilution method; outline: as §1
Staphylococcus aureus [6] = assay: Antibacterial activity against methicillin-resistant Staphylococcus aureus 2 measured after overnight incubation by broth double-dilution method; outline: as §1
Staphylococcus aureus [7] = assay: Antibacterial activity against methicillin-resistant Staphylococcus aureus BRS3 measured after overnight incubation by broth double-dilution method; outline: as §1
Staphylococcus aureus [8] = assay: Antibacterial activity against methicillin-resistant Staphylococcus aureus C1 measured after overnight incubation by broth double-dilution method; outline: as §1
Staphylococcus aureus [9] = assay: Antibacterial activity against methicillin-resistant Staphylococcus aureus C2 measured after overnight incubation by broth double-dilution method; outline: as §1
Staphylococcus aureus [10] = assay: Antibacterial activity against methicillin-resistant Staphylococcus aureus C7 measured after overnight incubation by broth double-dilution method; outline: as §1
Staphylococcus aureus [11] = assay: Antibacterial activity against methicillin-resistant Staphylococcus aureus C14 measured after overnight incubation by broth double-dilution method; outline: as §1
Staphylococcus aureus [12] = assay: Antibacterial activity against methicillin-resistant Staphylococcus aureus C16 measured after overnight incubation by broth double-dilution method; outline: as §1
Staphylococcus aureus [13] = assay: Antibacterial activity against methicillin-resistant Staphylococcus aureus C19 measured after overnight incubation by broth double-dilution method; outline: as §1
Staphylococcus aureus [14] = assay: Antibacterial activity against methicillin-resistant Staphylococcus aureus G1 measured after overnight incubation by broth double-dilution method; outline: as §1
Staphylococcus aureus [15] = assay: Antibacterial activity against methicillin-resistant Staphylococcus aureus G6 measured after overnight incubation by broth double-dilution method; outline: as §1
Staphylococcus aureus [16] = assay: Antibacterial activity against methicillin-resistant Staphylococcus aureus G12 measured after overnight incubation by broth double-dilution method; outline: as §1
Staphylococcus aureus [17] = assay: Antibacterial activity against methicillin-resistant Staphylococcus aureus G14 measured after overnight incubation by broth double-dilution method; outline: as §1
Staphylococcus aureus [18] = assay: Antibacterial activity against methicillin-resistant Staphylococcus aureus NRS4 measured after overnight incubation by broth double-dilution method; outline: as §1
Staphylococcus aureus [19] = assay: Antibacterial activity against methicillin-resistant Staphylococcus aureus NRS51 measured after overnight incubation by broth double-dilution method; outline: as §1
Staphylococcus aureus [20] = assay: Antibacterial activity against methicillin-resistant Staphylococcus aureus NRS77 measured after overnight incubation by broth double-dilution method; outline: as §1
Staphylococcus aureus [21] = assay: Antibacterial activity against methicillin-resistant Staphylococcus aureus S14 measured after overnight incubation by broth double-dilution method; outline: as §1
Staphylococcus aureus [22] = assay: Antibacterial activity against methicillin-resistant Staphylococcus aureus S17 measured after overnight incubation by broth double-dilution method; outline: as §1
Staphylococcus aureus [23] = assay: Antibacterial activity against methicillin-resistant Staphylococcus aureus S22 measured after overnight incubation by broth double-dilution method; outline: as §1
Staphylococcus aureus [24] = assay: Antibacterial activity against methicillin-resistant Staphylococcus aureus S24 measured after overnight incubation by broth double-dilution method; outline: as §1
Staphylococcus aureus [25] = assay: Antibacterial activity against methicillin-resistant Staphylococcus aureus USA100 measured after overnight incubation by broth double-dilution method; outline: as §1
Staphylococcus aureus [26] = assay: Antibacterial activity against methicillin-resistant Staphylococcus aureus USA200 measured after overnight incubation by broth double-dilution method; outline: as §1
Staphylococcus aureus [27] = assay: Antibacterial activity against methicillin-resistant Staphylococcus aureus USA300 measured after overnight incubation by broth double-dilution method; outline: as §1
Staphylococcus aureus [28] = assay: Antibacterial activity against methicillin-resistant Staphylococcus aureus USA600 measured after overnight incubation by broth double-dilution method; outline: as §1
[29] = tested on: Staphylococcus epidermidis; assay: Antibacterial activity against Staphylococcus epidermidis ATCC 35984 measured after overnight incubation by broth double-dilution method; settings: RP62A
Outline: (§2)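 MIC by broth double-dilution in Mueller-Hinton medium. Re-testing at the time-kill inoculum used 1×10^6 CFU/mL.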

Enterococcus faecalis [30] = assay: Antibacterial activity against Enterococcus faecalis ATCC 29212 measured after overnight incubation by broth double-dilution method; outline: as §2
Enterococcus faecalis [31] = assay: Antibacterial activity against Enterococcus faecalis ATCC 49533 measured after overnight incubation by broth double-dilution method; outline: as §2
Enterococcus faecium = assay: Antibacterial activity against Enterococcus faecium BM4105-RF measured after overnight incubation by broth double-dilution method; outline: as §1
Enterococcus = assay: Antibacterial activity against Vancomycin-resistant Enterococcus measured after overnight incubation by broth double-dilution method; outline: as §1
Listeria monocytogenes = assay: Antibacterial activity against Listeria monocytogenes ATCC 19115 measured after overnight incubation by broth double-dilution method; outline: as §2
[32] = tested on: Mycolicibacterium smegmatis; assay: Antibacterial activity against Mycobacterium smegmatis MC2-155 measured after overnight incubation by broth double-dilution method; settings: str. MC2 155; outline: as §1
Staphylococcus aureus [33] = assay: Antibacterial activity against methicillin-resistant Staphylococcus aureus S22 using 1 10^6CFU/ml measured after overnight incubation by broth double-dilution method

**Q.** What does the source list for `CCCCCn1sc2ccccc2c1=O`?
**A.** MIC (Staphylococcus aureus [1]): 7.8 µg/mL (≈ 35.2 µM); MIC (Staphylococcus aureus [2]): 3.9 µg/mL (≈ 17.6 µM); MIC (Staphylococcus aureus [3]): 3.9 µg/mL (≈ 17.6 µM); MIC (Staphylococcus aureus [4]): 1 µg/mL (≈ 4.52 µM); MIC (Staphylococcus aureus [5]): 0.5 µg/mL (≈ 2.26 µM); MIC (Staphylococcus aureus [6]): 2 µg/mL (≈ 9.04 µM); MIC (Staphylococcus aureus [7]): 3.9 µg/mL (≈ 17.6 µM); MIC (Staphylococcus aureus [8]): 2 µg/mL (≈ 9.04 µM); MIC (Staphylococcus aureus [9]): 2 µg/mL (≈ 9.04 µM); MIC (Staphylococcus aureus [10]): 2 µg/mL (≈ 9.04 µM); MIC (Staphylococcus aureus [11]): 3.9 µg/mL (≈ 17.6 µM); MIC (Staphylococcus aureus [12]): 7.8 µg/mL (≈ 35.2 µM); MIC (Staphylococcus aureus [13]): 1 µg/mL (≈ 4.52 µM); MIC (Staphylococcus aureus [14]): 0.5 µg/mL (≈ 2.26 µM); MIC (Staphylococcus aureus [15]): 2 µg/mL (≈ 9.04 µM); MIC (Staphylococcus aureus [16]): 2 µg/mL (≈ 9.04 µM); MIC (Staphylococcus aureus [17]): 2 µg/mL (≈ 9.04 µM); MIC (Staphylococcus aureus [18]): 2 µg/mL (≈ 9.04 µM); MIC (Staphylococcus aureus [19]): 3.9 µg/mL (≈ 17.6 µM); MIC (Staphylococcus aureus [20]): 2 µg/mL (≈ 9.04 µM); MIC (Staphylococcus aureus [21]): ≤ 0.25 µg/mL; MIC (Staphylococcus aureus [22]): 2 µg/mL (≈ 9.04 µM); MIC (Staphylococcus aureus [23]): 3.9 µg/mL (≈ 17.6 µM); MIC (Staphylococcus aureus [24]): 3.9 µg/mL (≈ 17.6 µM); MIC (Staphylococcus aureus [25]): 3.9 µg/mL (≈ 17.6 µM); MIC (Staphylococcus aureus [26]): 3.9 µg/mL (≈ 17.6 µM); MIC (Staphylococcus aureus [27]): 3.9 µg/mL (≈ 17.6 µM); MIC (Staphylococcus aureus [28]): 3.9 µg/mL (≈ 17.6 µM); MIC [29]: 3.9 µg/mL (≈ 17.6 µM); MIC (Enterococcus faecalis [30]): 7.8 µg/mL (≈ 35.2 µM); MIC (Enterococcus faecalis [31]): > 125 µg/mL; MIC (Enterococcus faecium): 15.6 µg/mL (≈ 70.5 µM); MIC (Enterococcus): 1 µg/mL (≈ 4.52 µM); MIC (Listeria monocytogenes): 3.9 µg/mL (≈ 17.6 µM); MIC [32]: 2 µg/mL (≈ 9.04 µM); Activity (Staphylococcus aureus [33]): Active
